Data reported in ChEMBL document CHEMBL4513216, “Probing the Open Global Health Chemical Diversity Library for Multistage-Active Starting Points for Next-Generation Antimalarials” (ACS Infect Dis, 2020).

Assay: Toxicity liver stage against HepG2, at 10uM
Format: cell-based
Parameters: test concentration 10 uM, cell line HepG2-A16-CD81EGFP
Conditions: human, HepG2-A16-CD81EGFP cells; read-out: INHIBITION
How it was run: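 Uninfected HepG2-A16-CD81EGFP cells, 3 × 10^3 per well, 1536-well, plated on prespotted compound at 10 μM final, parasite-free screening media added to match infected plates; puromycin 10 μM positive, DMSO 0.5% negative; run in parallel with 48 h PbLuc assay at 37 °C, 5% CO2; viability by CellTiter-Glo luminescence, normalized to controls.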

SMILES	cytotoxicity at 10 µM [%]
O=C(N1CCOCC1)n1cnc2ccccc21	-3.11
Cc1ccc(Cl)cc1N1CCN(CC(=O)NC(C)c2ccco2)CC1 (stereo not given)	5.89
COCCOc1ccc(C(=O)N[C@@H]2CNCCC[C@H]2O)cc1	4.67
CC1(C)[C@H](Cc2cc(CO)on2)C[C@@H]1N(CC1CC1)CC1CC1	3.82
COc1ccc(CN2C[C@@H]3OCC(=O)N(Cc4nccn4C)[C@@H]3C2)cc1	4.24
CC(C)NC(=O)COc1cccc(-c2nc(C(C)C)no2)c1	-5.77
CCC(=O)NC(c1cccnc1)c1cc(C)ccc1C (stereo not given)	-2.8
CC(C)[C@H](NC(=O)Cn1nc2c(cc1=O)CCCC2)C(=O)O	1.85
CN1C(=O)C2(CCN(C(=O)C3CCOCC3)CC2)c2ccccc21	2.5
CCN1C(=O)CCC12CCN(C(=O)c1ccco1)CC2	-3.66
CC(=O)NCC(=O)N1CCC2(CC1)C(=O)N(CC1CC1)c1ccccc12	-4.1
COC(=O)CC1CCN(C(=O)c2ccc(-n3nnnc3C)cc2)CC1	-6.72
O=C(NCCN1CCCCC1)c1nc(-c2ccc3cc[nH]c3c2)no1	-8.54
Cn1cc(I)c(C(=O)NCCCn2cc(Br)cn2)n1	6.54
CCn1nccc1CNC(=O)NC1CCCCC1	-27.5
O=C(C1CC1)N1C[C@H]2CCCN(S(=O)(=O)c3cccc(F)c3)[C@H]2C1	5.11
CNc1cccc(CC2COCCN(C(=O)c3cnn(C)c3)C2)n1 (stereo not given)	2.64
CC(C)N1CCC(Cn2cc(C(N)=O)cn2)CC1	6.39
CC(=O)N1CCn2c(nnc2C2CCCCN2Cc2ccccc2Cl)C1 (stereo not given)	10.6
O=C1CO[C@H]2CN(Cc3cccc4[nH]ccc34)C[C@@H]2N1C1CCOCC1	-17.3
Nc1nccnc1C1CN(C(=O)c2cnc(C3CC3)nc2)CCO1 (stereo not given)	-27
CC(=O)N1CCCC(c2ncncc2-c2ccncc2)C1 (stereo not given)	-15.3

SMILES	cytotoxicity at 10 µM [%]
CN1CCCCC1c1ncc2c(n1)CCN(CCCc1ccccc1)C2 (stereo not given)	-30.5
c1cc(CN2CCCC(c3nnc(-c4cnccn4)o3)C2)ccn1 (stereo not given)	-9.14
Cc1nc(CCC(=O)NC2CCC2)cc(C2CCCNC2)n1 (stereo not given)	1.09
O[C@@H]1CN(Cc2cccnc2)C[C@H]1Oc1ccccc1	-23.2
CN(C)Cc1ccnc(NS(=O)(=O)Cc2cccc(F)c2)c1	1.76
Cc1noc(C)c1CN(C)C(=O)C1CCN(S(N)(=O)=O)CC1	7.47
CC(C)(C)n1ncc(C(=O)NCCCC(N)=O)c1C(F)(F)F	8.85
CSc1c[nH]nc1NS(=O)(=O)c1cc(F)ccc1C	6.98
CC1CCN(c2ccc(C(=O)N3CCCC3c3ccc[nH]3)cn2)CC1 (stereo not given)	2.84
COC(=O)c1ccc(N(C(=O)c2cscn2)C(C)C)c(C)c1	1.7
Cc1cc2n(n1)CC(CNCc1cc(C)on1)CN2 (stereo not given)	-7.93
Cc1cc(C)n(CC2CCN(CC(O)COc3ccccc3)CC2)n1 (stereo not given)	-5.58
CC1COCCN1C(=O)Cc1cc(Cl)c2c(c1)OCCO2 (stereo not given)	-4.29
Cc1c(COc2ccccc2)cccc1NC(=O)N1CC[C@H](O)C1	13.7
Fc1ccc(CNCCn2cccn2)cc1F	-8.01
COc1cc(C(C)NCc2cscn2)ccc1SC(F)F (stereo not given)	0.762
CCC(=O)NCC(=O)NC(Cc1ccccc1)c1sccc1C (stereo not given)	9.25
Cc1cc(NC(=O)c2nc(N3CCCC3)ncc2Cl)ccc1Br	-7.2
O=C(c1cc2c([nH]c1=O)CCC2)N1CCCC1c1ccccn1 (stereo not given)	-3.18
CC(C)OCCSc1nnnn1C1CCOCC1	-0.494
CC(c1ccc(C(F)(F)F)cc1)N1CCN(CCS(C)(=O)=O)CC1 (stereo not given)	3.25
CCSc1cc(C(=O)NCCNC(=O)Cc2ccccc2)ccn1	-6.41

SMILES	cytotoxicity at 10 µM [%]
Cc1cc(NC2CCc3ncnn3C2)n2nc(C(F)(F)F)nc2n1 (stereo not given)	2.93
COc1cc(CNCCNC(=O)c2ccc(O)cc2)ccc1SC	9.72
CCn1cc(S(=O)(=O)NC(CO)Cc2ccccc2)cn1 (stereo not given)	6.07
CCc1nc(CNC2CCCCNC2=O)cs1 (stereo not given)	8.74
Cc1ccc(CNCc2c[nH]nc2C(C)(C)C)c(OC2CCOC2)c1 (stereo not given)	13.8
N#Cc1ccc(N2CCN(c3cnccn3)CC2)c(C(F)(F)F)c1	46.6
NS(=O)(=O)c1cnn(CCC(=O)N(C2CCCCC2)C2CC2)c1	-0.157
CCC1C(=O)NCCN1c1ccnc(C(C)(C)C)n1 (stereo not given)	-8.37
CCC1C(=O)NCCN1c1cc(C)ncn1 (stereo not given)	3.41
CCS(=O)(=O)NC(CCSC)C(=O)Nc1cccc(C)c1C (stereo not given)	-2.51
CCOCCN1CCN(CCOCC(F)(F)F)CC1	1.83
Cc1cccc(C)c1CCNC(=O)N1CCCC2(C1)OCCO2	-3.47
O=C(CN1CCCCC1Cn1cccn1)NC1CCN(C2CC2)CC1 (stereo not given)	-4.43
Cn1cccc1CNC(=O)N(CCO)C1CCCc2ccccc21 (stereo not given)	-7.45
CC(=O)NC(C)c1ccc(OCC2CC2)c(F)c1 (stereo not given)	-7.81
Cc1csc(CNC(=O)Nc2cc(C(F)(F)F)c[nH]c2=O)n1	-13.7
COC(=O)CS(=O)(=O)CCC(=O)N1CCCC1c1ccsc1 (stereo not given)	-16.5
Cc1ccc(N2CCC3(CCN(C(N)=O)CC3)CC2)nn1	1.62
CC(C)(C)NC(=O)CN1CCCC(c2ccc(C(=O)O)cc2)C1 (stereo not given)	-6.17
Cc1cnn(C2(C(=O)O)CCN(c3ccnc4cc(Cl)ccc34)CC2)c1	-6.07
CSc1ccc(CN(CCO)C(=O)CCc2ccc(O)cc2)cc1	-0.711
Cc1ccsc1CN(C)c1cc(N2CCOCC2)ncn1	-0.33

SMILES	cytotoxicity at 10 µM [%]
COc1ccc(CCn2ccnc2-c2cc3n(n2)CCCNC3)cc1	8.07
O=C1CC(C(=O)O)C2(CCN(C(=O)Nc3ccccc3Cl)CC2)N1 (stereo not given)	2.14
Cc1cc(C[C@@H]2COC[C@@H]2NC(=O)CNC(=O)N(C)C)on1	2.57
COCc1ncc(CN2CCC(Oc3ccccc3C)CC2)cn1	1.09
CC[C@H]1COCCN1C(=O)c1cnc(-c2ccccc2)nc1C	2.84
CC(C)c1cc(C(=O)N2CCN(CC3CC3)[C@@H]3CS(=O)(=O)C[C@@H]32)no1	-2.19
O=C1CCCc2occ(C(=O)N3CCCC(O)(CO)C3)c21 (stereo not given)	-10.1
Cc1ncc(C(=O)N2CCC(N3C[C@@H](C)O[C@@H](C)C3)CC2)c(=O)[nH]1	3.42
Cn1nc(CO)c2c1CCN(c1ncnc3c1CCNCC3)C2	0.549
CC(C)SCC(=O)N1Cc2cnc(-c3ccccc3)nc2C1	1.2
CN(CCc1ccccn1)C(=O)CCC1CCCN(c2ccncc2)C1 (stereo not given)	-3.48
CO[C@H]1CN(C(C)C)C[C@@H]1NC(=O)c1cc(-c2ccccc2F)n[nH]1	-6.01
c1cc2c(cc1-n1nc(C3CC3)nc1-c1csnn1)OCCO2	9.46
Cc1nc(C(C)C)ncc1C(=O)N1CCCC(N2CCCC2)C1 (stereo not given)	-20.1
CC1CCN(CCCNS(=O)(=O)Cc2ccccc2F)CC1	-8.79
CCCS(=O)(=O)N1CCN(c2cc(-n3cnc(C)c3C)ncn2)CC1	5.54
CN(C)C(=O)N1CCN(C(=O)CCc2ccccc2)[C@H]2CS(=O)(=O)C[C@H]21	-17.1
CC(C)c1cc(N2CCN(c3ccc(O)cc3)CC2)n2nccc2n1	-5.76
CCn1nc(CC(C)C)cc1C(=O)N1CC[C@@H](O)C1	16.5
Cc1cc(O)nc(C2CCCN(Cc3ccncc3)C2)n1 (stereo not given)	-2.81
Cc1cc2cc(C(=O)N3CC[C@H](O)[C@]4(CCCO4)C3)ccc2o1	1.01
Cc1cccnc1C(=O)N1CCCCC1c1[nH]ncc1S(C)(=O)=O (stereo not given)	5.92

SMILES	cytotoxicity at 10 µM [%]
Cn1ccc(CN2CCC(CC(=O)NC3CCCC3)CC2)cc1=O	-16.8
c1ccc(COc2ccccc2CNC2CCc3ncnn3C2)cc1 (stereo not given)	-10.2
Cc1cc(CN(C)C(=O)NC2CCN(c3ncccn3)CC2)no1	-12.8
Cc1cc(C)n(CC2CCCN2C(=O)CCc2ccco2)n1 (stereo not given)	-3.75
COc1ccc(CNCc2ccnc(N3CCOCC3)c2)cc1OC	1.64
CN1CCOC(CNC(=O)CCCOCCc2ccccc2)C1 (stereo not given)	-3.56
CC(C)c1noc(CCCC(=O)N2CCC(Cc3cccnc3)CC2)n1	-5.43
Cc1cc(CN(C)C(=O)NCc2cccc(N3CCCC3=O)c2)no1	-12.4
COCCOc1ccc(NC(=O)C2CCCN(C(N)=O)C2)cn1 (stereo not given)	-8.9
Cc1cccc(-c2nc(CN(Cc3cccs3)CC3CCCO3)no2)c1 (stereo not given)	-3.01
CCN(Cc1nc2c(cnn2C)c(=O)[nH]1)c1cccc(Cl)c1	1.18
Cc1nc(CN(C)C2CCN(Cc3ccc4c(c3)OCCO4)C2)no1 (stereo not given)	-4.79
Fc1ccc(-c2cnc(C3CCCN3)cn2)cc1 (stereo not given)	-2.79
Cc1cnc(N2CC3(CCN(Cc4cccnc4)C3)C2)nc1	-2.36
CC(C)CN1CCC2(C=C(C(=O)NC3CC3)c3ccccc32)CC1	1.11
CN(C)[C@@H]1CCN(c2ncccn2)[C@H]1Cc1ccncc1	-17.9
O=C1COC2(CCN(Cc3cccs3)CC2)CN1c1ccccc1	-4.63
Cn1cc(N2CCC3(CCN(Cc4cccnc4)C3)C2=O)cn1 (stereo not given)	3.63
CN(C)CCn1c([C@@H]2CCCO2)cc2cccnc21	-25.4
Cc1noc(C)c1CN1CC[C@@H]2O[C@@H](COCC(C)C)CC[C@@H]21	-0.125
Cc1nc[nH]c1CN1C[C@H]2CC[C@@H](C1)N(C(=O)CCNS(C)(=O)=O)C2	-10.4
Cc1ccoc1C1=NNC(=CN2CCCC(Cn3cncn3)C2)O1 (stereo not given)	-2.07
